{
  "source": "paper PMC11336813",
  "about": "(Heliyon, 2024)",
  "key": {"CYP2C19": {"system": "CYP2C19", "details": "human liver microsomes; cited from earlier work"}, "CYP2C9": {"system": "CYP2C9", "details": "human liver microsomes; cited from earlier work"}, "CYP3A4": {"system": "CYP3A4", "details": "human liver microsomes; cited from earlier work"}, "[1]": {"details": "cited from earlier work"}, "plasma proteins": {"system": "plasma proteins", "details": "cited from earlier work"}, "Free": {"assay": "Free", "format": "in vivo, children with epilepsy", "how_it_was_run": "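Children aged 0–16 y on an unchanged oral PER dose for ≥4 weeks, dosed in the evening. Blood (2 mL, EDTA) drawn 8:00–10:00 a.m. next day, spun 1 610 ×g for 5 min, and plasma stored at −80 °C. Plasma (200 μL) ultrafiltered at 13 680 ×g for 20 min at 4 °C. Ultrafiltrate (40 μL) plus PER-D5 internal standard was methanol-precipitated, then run on C18 reversed-phase positive-mode MRM against a least-squares linear calibration.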"}, "[2]": {"assay": "Total PER plasma concentration by HPLC-MS/MS", "format": "in vivo, children with epilepsy"}, "[3]": {"details": "cited from earlier work", "remark": "listed apart in the source"}, "[4]": {"format": "physicochemical", "details": "n = 5"}, "[5]": {"details": "57 plasma samples, steady state"}, "[6]": {"details": "Group A: cotherapy enzyme inducers, n = 11"}, "[7]": {"details": "Group B: cotherapy not strong enzyme inducers/not inhibitors, n = 10"}, "[8]": {"details": "Group C: cotherapy enzyme inhibitors (VPA), n = 31"}, "[9]": {"details": "Group D: cotherapy enzyme inducers + VPA, n = 5"}, "[10]": {"details": "patient No. 25, PER 5 mg·d^−1 with VPA"}},
  "note": "Like-named read-outs stand apart in the source and are kept apart here.",
  "data": [
    {"smiles": "CCCC(CCC)C(=O)O", "note": "[VPA, valproic acid]", "values": [
      {"measurement": "Inhibitory effect on CYP2C19", "setting": "CYP2C19", "value": "minor inhibitory effects"},
      {"measurement": "Inhibition of CYP2C9 activity", "setting": "CYP2C9", "value": "potent inhibition"},
      {"measurement": "Inhibitory effect on CYP3A4", "setting": "CYP3A4", "value": "minor inhibitory effects"}
    ]},
    {"smiles": "N#Cc1ccccc1-c1cc(-c2ccccn2)cn(-c2ccccc2)c1=O", "note": "[PER, Perampanel]", "values": [
      {"measurement": "Plasma half-life", "setting": "[1]", "value": "approximately 105 h"},
      {"measurement": "Decrease of mean PER AUC values", "setting": "[1]; with OXC", "value": 50, "unit": "%"},
      {"measurement": "Decrease in blood concentration", "setting": "[1]; with drugs that induce liver CYP3A4/5", "value": "2–3 fold"},
      {"measurement": "Decrease in PER plasma concentrations", "setting": "[1]; with enzyme-induced AEDs (OXC, CBZ, PHB)", "value": "2–3 fold"},
      {"measurement": "Bound to plasma proteins", "setting": "plasma proteins; after oral administration", "value": 95, "unit": "%"},
      {"measurement": "Free PER available to exert pharmacological effects", "setting": "plasma proteins", "value": 5, "unit": "%"},
      {"measurement": "Free concentration, range", "setting": "Free; [5]", "value": "0.42 to 23.14", "unit": "ng/mL"},
      {"measurement": "Free concentration, mean ± SD", "setting": "Free; 57 plasma samples, steady state, oral PER 2.00–8.00 mg·d^−1", "value": "8.09 ± 5.85", "unit": "ng/mL"},
      {"measurement": "Free PER concentration, mean ± SD", "setting": "Free; [6]", "value": "4.80 ± 3.70", "unit": "ng/mL"},
      {"measurement": "Free PER concentration, mean ± SD", "setting": "Free; [7]", "value": "5.28 ± 5.57", "unit": "ng/mL"},
      {"measurement": "Free PER concentration, mean ± SD", "setting": "Free; [8]", "value": "9.84 ± 5.66", "unit": "ng/mL"},
      {"measurement": "Free PER concentration, mean ± SD", "setting": "Free; [9]", "value": "10.09 ± 7.54", "unit": "ng/mL"},
      {"measurement": "Free PER concentration, mean ± SD", "setting": "Free; VPA cotherapy, n = 36", "value": "9.87 ± 5.83", "unit": "ng/mL"},
      {"measurement": "Free drug PER concentration", "setting": "Free; child No. 38, PER 2 mg·d^−1", "value": 1.95, "unit": "ng/mL"},
      {"measurement": "Free PER concentration, mean ± SD", "setting": "Free; not VPA cotherapy, n = 21", "value": "5.03 ± 4.57", "unit": "ng/mL"},
      {"measurement": "Free drug PER concentration", "setting": "Free; [10]", "value": 17.71, "unit": "ng/mL"},
      {"measurement": "Total concentration, range", "setting": "[2]; [5]", "value": "90.17 to 1867.73", "unit": "ng/mL"},
      {"measurement": "Total PER concentration, mean ± SD", "setting": "[2]; [6]", "value": "311.32 ± 190.14", "unit": "ng/mL"},
      {"measurement": "Total PER concentration, mean ± SD", "setting": "[2]; [7]", "value": "490.97 ± 255.71", "unit": "ng/mL"},
      {"measurement": "Total PER concentration, mean ± SD", "setting": "[2]; [8]", "value": "745.60 ± 415.53", "unit": "ng/mL"},
      {"measurement": "Total PER concentration, mean ± SD", "setting": "[2]; [9]", "value": "780.14 ± 459.18", "unit": "ng/mL"},
      {"measurement": "Total PER concentration, mean ± SD", "setting": "[2]; VPA cotherapy, n = 36", "value": "750.40 ± 415.02", "unit": "ng/mL"},
      {"measurement": "Total drug PER concentration", "setting": "[2]; child No. 38, PER 2 mg·d^−1", "value": 289.24, "unit": "ng/mL"},
      {"measurement": "Total PER concentration, mean ± SD", "setting": "[2]; not VPA cotherapy, n = 21", "value": "396.87 ± 236.55", "unit": "ng/mL"},
      {"measurement": "Total drug PER concentration", "setting": "[2]; [10]", "value": 1158.38, "unit": "ng/mL"},
      {"measurement": "Reference range of blood (total) PER concentration", "setting": "[3]", "value": "86 to 1000", "unit": "ng/mL"},
      {"measurement": "Autosampler 5°C-8 h (x̄ ± s)", "setting": "[4]; nominal 1 ng·mL^−1", "value": "1.03 ± 0.05", "unit": "ng/mL"},
      {"measurement": "frozen at −20 °C for 15 days (x̄ ± s)", "setting": "[4]; nominal 1 ng·mL^−1", "value": "0.96 ± 0.09", "unit": "ng/mL"},
      {"measurement": "frozen at −20 °C for 30 days (x̄ ± s)", "setting": "[4]; nominal 1 ng·mL^−1", "value": "0.96 ± 0.08", "unit": "ng/mL"},
      {"measurement": "frozen at −80 °C for 45 days (x̄ ± s)", "setting": "[4]; nominal 1 ng·mL^−1", "value": "0.97 ± 0.02", "unit": "ng/mL"},
      {"measurement": "frozen at −80 °C for 60 days (x̄ ± s)", "setting": "[4]; nominal 1 ng·mL^−1", "value": "0.95 ± 0.07", "unit": "ng/mL"},
      {"measurement": "Short-term 4 h (x̄ ± s)", "setting": "[4]; nominal 1 ng·mL^−1, room temperature (about 25 °C) 4 h", "value": "1.01 ± 0.09", "unit": "ng/mL"},
      {"measurement": "Freeze-thaw Stability (x̄ ± s)", "setting": "[4]; nominal 1 ng·mL^−1, three freeze–thaw cycles (−20 °C/room temperature)", "value": "1.02 ± 0.05", "unit": "ng/mL"},
      {"measurement": "Autosampler 5°C-8 h (x̄ ± s)", "setting": "[4]; nominal 10 ng·mL^−1", "value": "9.99 ± 0.37", "unit": "ng/mL"},
      {"measurement": "frozen at −20 °C for 15 days (x̄ ± s)", "setting": "[4]; nominal 10 ng·mL^−1", "value": "9.99 ± 0.22", "unit": "ng/mL"},
      {"measurement": "frozen at −20 °C for 30 days (x̄ ± s)", "setting": "[4]; nominal 10 ng·mL^−1", "value": "9.79 ± 0.21", "unit": "ng/mL"},
      {"measurement": "frozen at −80 °C for 45 days (x̄ ± s)", "setting": "[4]; nominal 10 ng·mL^−1", "value": "10.03 ± 0.38", "unit": "ng/mL"},
      {"measurement": "frozen at −80 °C for 60 days (x̄ ± s)", "setting": "[4]; nominal 10 ng·mL^−1", "value": "10.85 ± 0.38", "unit": "ng/mL"},
      {"measurement": "Short-term 4 h (x̄ ± s)", "setting": "[4]; nominal 10 ng·mL^−1, room temperature 4 h", "value": "9.94 ± 0.42", "unit": "ng/mL"},
      {"measurement": "Freeze-thaw Stability (x̄ ± s)", "setting": "[4]; nominal 10 ng·mL^−1, three freeze–thaw cycles", "value": "9.99 ± 0.08", "unit": "ng/mL"},
      {"measurement": "Autosampler 5°C-8 h (x̄ ± s)", "setting": "[4]; nominal 40 ng·mL^−1", "value": "37.53 ± 1.46", "unit": "ng/mL"},
      {"measurement": "frozen at −20 °C for 15 days (x̄ ± s)", "setting": "[4]; nominal 40 ng·mL^−1", "value": "39.06 ± 1.06", "unit": "ng/mL"},
      {"measurement": "frozen at −20 °C for 30 days (x̄ ± s)", "setting": "[4]; nominal 40 ng·mL^−1", "value": "38.87 ± 1.52", "unit": "ng/mL"},
      {"measurement": "frozen at −80 °C for 45 days (x̄ ± s)", "setting": "[4]; nominal 40 ng·mL^−1", "value": "43.90 ± 1.23", "unit": "ng/mL"},
      {"measurement": "frozen at −80 °C for 60 days (x̄ ± s)", "setting": "[4]; nominal 40 ng·mL^−1", "value": "43.64 ± 1.27", "unit": "ng/mL"},
      {"measurement": "Short-term 4 h (x̄ ± s)", "setting": "[4]; nominal 40 ng·mL^−1, room temperature 4 h", "value": "38.09 ± 1.40", "unit": "ng/mL"},
      {"measurement": "Freeze-thaw Stability (x̄ ± s)", "setting": "[4]; nominal 40 ng·mL^−1, three freeze–thaw cycles", "value": "37.39 ± 0.53", "unit": "ng/mL"},
      {"measurement": "Autosampler 5°C-8 h (x̄ ± s)", "setting": "[4]; nominal 120 ng·mL^−1", "value": "113.16 ± 0.76", "unit": "ng/mL"},
      {"measurement": "frozen at −20 °C for 15 days (x̄ ± s)", "setting": "[4]; nominal 120 ng·mL^−1", "value": "121.27 ± 3.40", "unit": "ng/mL"},
      {"measurement": "frozen at −20 °C for 30 days (x̄ ± s)", "setting": "[4]; nominal 120 ng·mL^−1", "value": "119.85 ± 2.22", "unit": "ng/mL"},
      {"measurement": "frozen at −80 °C for 45 days (x̄ ± s)", "setting": "[4]; nominal 120 ng·mL^−1", "value": "130.97 ± 2.18", "unit": "ng/mL"},
      {"measurement": "frozen at −80 °C for 60 days (x̄ ± s)", "setting": "[4]; nominal 120 ng·mL^−1", "value": "132.67 ± 1.39", "unit": "ng/mL"},
      {"measurement": "Short-term 4 h (x̄ ± s)", "setting": "[4]; nominal 120 ng·mL^−1, room temperature 4 h", "value": "111.97 ± 2.47", "unit": "ng/mL"},
      {"measurement": "Freeze-thaw Stability (x̄ ± s)", "setting": "[4]; nominal 120 ng·mL^−1, three freeze–thaw cycles", "value": "115.95 ± 6.88", "unit": "ng/mL"}
    ]}
  ]
}
